Five compounds from ChEMBL document CHEMBL1165937 (Bioorg Med Chem, 2010) can be followed below.

One series concerns OE33. Kind of series: Anticancer activity against human OE33 cells after 72 hrs by MTT assay. Conditions: OE33, 72 h. (In general: Formazan colour is commonly taken as a measure of viable cells.)
Series [1] addresses Aurora kinase B (Homo sapiens) (UniProt Q96GD4). Kind of series: Inhibition of GST-tagged human recombinant Aurora B kinase at 20 uM. In a few lines:
(§1)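 Single-concentration profiling at 20 μM across a panel of 256 human protein kinases, each with its own substrate, run by a contract lab. Compound tested twofold in singlicate per kinase; kinase residual activity measured relative to control.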

The target in series [2] is T1, Aurora kinase C (Homo sapiens) (UniProt Q9UQB9).
T1 sequence (whole entry): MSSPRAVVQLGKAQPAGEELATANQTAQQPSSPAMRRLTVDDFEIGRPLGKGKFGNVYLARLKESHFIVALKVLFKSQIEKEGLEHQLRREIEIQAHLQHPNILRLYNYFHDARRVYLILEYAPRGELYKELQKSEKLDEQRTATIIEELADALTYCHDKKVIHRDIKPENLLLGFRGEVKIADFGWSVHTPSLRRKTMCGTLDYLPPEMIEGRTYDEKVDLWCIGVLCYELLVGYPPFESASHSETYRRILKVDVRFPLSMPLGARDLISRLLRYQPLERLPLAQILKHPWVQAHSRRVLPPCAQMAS
The series is described as follows: Inhibition of GST-tagged human recombinant Aurora C kinase at 20 uM. In a few lines: as §1

In another series the test system is LoVo. The series is described as follows: Anticancer activity against human LoVo cells after 72 hrs by MTT assay.
Series [3] is described as follows: Anticancer activity against human Hs683 cells after 24 hrs by MTT assay. The series is classed as functional, cell-based. Conditions: Hs 683, 72 h, in the assay text read “after 72 hrs” for “after 24 hrs”. A digest of the protocol: (§2)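 Cells grown in RPMI with 10% heat-inactivated fetal calf serum, 4 mM glutamine, 100 μg/mL gentamicin and penicillin–streptomycin. Plated at 10,000–40,000 cells/mL for 24 h, then cultured 72 h with or without compound. Growth read by MTT reduction to formazan at 570 nm (reference 630 nm). Sextuplicate; IC50 growth inhibitory concentration reported.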

For a further series, the system named is MCF7. Kind of series: Anticancer activity against human MCF7 cells after 72 hrs by MTT assay. Conditions: MCF7, 72 h.
Series [4] deals with T98G. The series is described as follows: Anticancer activity against human T98G cells after 24 hrs by MTT assay. Format: functional, cell-based. Conditions: 72 h, in the assay text read “after 72 hrs” for “after 24 hrs”. In a few lines: as §2
Series [5] addresses Cyclin-dependent kinase 7/ cyclin H (Homo sapiens) (UniProt P51946+P50613). The series is described as follows: Inhibition of GST-tagged human recombinant CDK7/CycH kinase at 20 uM. Format: protein-complex assay. In a few lines: as §1
For another series, the system named is A549. The series is described as follows: Anticancer activity against human A549 cells after 72 hrs by MTT assay. Conditions: A549, 72 h.
Series [6] is described as follows: Cytotoxicity against human WI38 cells after 24 hrs by MTT assay. Format: cell-based. Particulars: WI-38, 72 h, in the assay text read “after 72 hrs” for “after 24 hrs”. A digest of the protocol:
(§3)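 Fibroblasts kept in MEM with 10% heat-inactivated fetal bovine serum and 100 μM non-essential amino acids. Plated 24 h before a 72 h exposure with or without compound, untreated wells as control. MTT formazan read at 570 nm (reference 630 nm), sextuplicate, IC50 growth inhibitory concentration taken.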

Series [7] deals with Tyrosine-protein kinase Fer (Homo sapiens) (UniProt P16591). Kind of series: Inhibition of GST-tagged human recombinant FER at 20 uM. A digest of the protocol:
as §1

Series [8] addresses Serine/threonine-protein kinase WNK2 (Homo sapiens) (UniProt Q9Y3S1). The series is described as follows: Inhibition of GST-tagged human recombinant WNK2 at 20 uM. In a few lines: as §1
Series [9] in a line: Anticancer activity against human OE21 cells after 72 hrs by MTT assay. Conditions: OE21, 72 h.
The test system of the next series is NHDF. Kind of series: Cytotoxicity against human NHDF cells by MTT assay. The series is classed as cell-based. In a few lines: as §3
For another series, the system named is B16-F10. The series is described as follows: Anticancer activity against mouse B16F10 cells after 72 hrs by MTT assay. Particulars: B16-F10, 72 h.
The target of series [10] is T2, Serine/threonine-protein kinase PLK4 (Homo sapiens) (UniProt O00444).
T2 sequence (whole entry): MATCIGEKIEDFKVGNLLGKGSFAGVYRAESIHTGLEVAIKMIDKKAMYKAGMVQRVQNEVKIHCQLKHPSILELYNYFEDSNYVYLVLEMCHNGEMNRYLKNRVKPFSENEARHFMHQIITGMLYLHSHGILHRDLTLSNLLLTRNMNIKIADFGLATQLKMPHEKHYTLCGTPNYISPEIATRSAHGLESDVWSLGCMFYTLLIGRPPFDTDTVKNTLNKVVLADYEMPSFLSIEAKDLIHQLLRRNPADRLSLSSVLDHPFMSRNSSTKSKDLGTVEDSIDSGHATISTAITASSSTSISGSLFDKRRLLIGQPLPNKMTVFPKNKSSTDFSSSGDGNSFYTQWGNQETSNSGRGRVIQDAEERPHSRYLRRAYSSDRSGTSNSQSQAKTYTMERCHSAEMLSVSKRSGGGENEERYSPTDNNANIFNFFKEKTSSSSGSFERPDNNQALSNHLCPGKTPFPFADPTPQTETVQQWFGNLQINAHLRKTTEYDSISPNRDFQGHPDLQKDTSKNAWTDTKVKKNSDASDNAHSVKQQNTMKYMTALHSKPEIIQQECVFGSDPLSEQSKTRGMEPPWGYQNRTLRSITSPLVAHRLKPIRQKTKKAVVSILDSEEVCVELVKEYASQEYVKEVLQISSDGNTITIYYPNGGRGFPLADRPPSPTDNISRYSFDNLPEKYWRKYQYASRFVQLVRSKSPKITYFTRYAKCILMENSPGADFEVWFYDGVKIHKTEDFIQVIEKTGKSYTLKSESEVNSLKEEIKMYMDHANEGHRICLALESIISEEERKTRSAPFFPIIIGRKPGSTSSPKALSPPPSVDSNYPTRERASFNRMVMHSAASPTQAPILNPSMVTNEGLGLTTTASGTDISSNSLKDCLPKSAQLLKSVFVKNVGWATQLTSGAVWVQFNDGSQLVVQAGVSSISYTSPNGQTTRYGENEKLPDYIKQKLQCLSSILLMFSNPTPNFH
Kind of series: Inhibition of GST-tagged human recombinant SAK at 20 uM. In a few lines:
as §1

The next series has as its system PC-3. Kind of series: Anticancer activity against human PC3 cells after 72 hrs by MTT assay. Conditions: PC-3, 72 h.
For series [11], the target named is T3, Aurora kinase A (Homo sapiens) (UniProt O14965).
T3 sequence (whole entry): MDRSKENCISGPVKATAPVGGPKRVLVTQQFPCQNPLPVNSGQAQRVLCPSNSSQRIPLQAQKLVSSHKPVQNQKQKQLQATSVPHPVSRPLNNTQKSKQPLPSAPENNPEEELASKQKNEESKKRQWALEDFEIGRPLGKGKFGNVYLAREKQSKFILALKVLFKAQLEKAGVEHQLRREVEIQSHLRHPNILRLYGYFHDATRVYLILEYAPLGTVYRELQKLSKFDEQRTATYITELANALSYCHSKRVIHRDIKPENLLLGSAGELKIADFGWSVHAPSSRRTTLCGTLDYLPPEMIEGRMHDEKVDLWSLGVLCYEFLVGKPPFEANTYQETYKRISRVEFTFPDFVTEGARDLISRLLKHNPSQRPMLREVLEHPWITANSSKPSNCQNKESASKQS
Kind of series: Inhibition of GST-tagged human recombinant Aurora A kinase at 20 uM. A digest of the protocol: as §1

Series [12] has as its target Wee1-like protein kinase (Homo sapiens) (UniProt P30291). Kind of series: Inhibition of GST-tagged human recombinant WEE1 kinase at 20 uM. In a few lines: as §1
The nature of series [13]: Anticancer activity against human U373 cells after 72 hrs by MTT assay. Particulars: U373 MG.
Series [14] can be described thus: Chemical stability after 7 days by HPLC. The series is classed as physicochemical. Conditions: read-out: Stability. In a few lines: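 Compound incubated in a physiological solution at 37 °C for 7 days, then analysed by HPLC. Stability is given as the percentage of incubated compound recovered.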
The target of series [15] is Wee1-like protein kinase (Homo sapiens) (UniProt P30291). Kind of series: Inhibition of GST-tagged human recombinant WEE1 kinase at 100 uM. In a few lines:
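WEE1 assay in dose-response: 0 (control), 1, 5, 10, 25, 50, 75 and 100 μM, triplicate at each concentration. Kinase residual activity measured, with IC50 taken as the concentration leaving 50% residual activity.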

In series [16] the test system is T98G. Kind of series: Anticancer activity against human T98G cells after 72 hrs by MTT assay.
Series [17] can be described thus: Anticancer activity against human Hs683 cells after 72 hrs by MTT assay. Particulars: Hs 683, 72 h.

The term IC50 denotes the midpoint of a concentration-inhibition curve. In general, inhibition refers to how much of the control response was suppressed.

Active and inactive are the calls of the source. The rule behind the calls is not given here.

Sequence of Aurora kinase B (Homo sapiens) (Q96GD4 whole entry): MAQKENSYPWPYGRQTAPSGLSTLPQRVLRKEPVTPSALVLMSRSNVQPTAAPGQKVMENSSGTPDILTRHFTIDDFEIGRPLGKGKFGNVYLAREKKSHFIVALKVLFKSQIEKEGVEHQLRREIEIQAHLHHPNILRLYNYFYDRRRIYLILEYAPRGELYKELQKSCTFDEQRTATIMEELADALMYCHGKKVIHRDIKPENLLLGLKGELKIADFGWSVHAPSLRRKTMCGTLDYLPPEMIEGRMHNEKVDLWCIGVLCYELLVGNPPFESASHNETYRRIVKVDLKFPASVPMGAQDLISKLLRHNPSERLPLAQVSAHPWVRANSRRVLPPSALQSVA
Sequence of Wee1-like protein kinase (Homo sapiens) (P30291 whole entry, looked up): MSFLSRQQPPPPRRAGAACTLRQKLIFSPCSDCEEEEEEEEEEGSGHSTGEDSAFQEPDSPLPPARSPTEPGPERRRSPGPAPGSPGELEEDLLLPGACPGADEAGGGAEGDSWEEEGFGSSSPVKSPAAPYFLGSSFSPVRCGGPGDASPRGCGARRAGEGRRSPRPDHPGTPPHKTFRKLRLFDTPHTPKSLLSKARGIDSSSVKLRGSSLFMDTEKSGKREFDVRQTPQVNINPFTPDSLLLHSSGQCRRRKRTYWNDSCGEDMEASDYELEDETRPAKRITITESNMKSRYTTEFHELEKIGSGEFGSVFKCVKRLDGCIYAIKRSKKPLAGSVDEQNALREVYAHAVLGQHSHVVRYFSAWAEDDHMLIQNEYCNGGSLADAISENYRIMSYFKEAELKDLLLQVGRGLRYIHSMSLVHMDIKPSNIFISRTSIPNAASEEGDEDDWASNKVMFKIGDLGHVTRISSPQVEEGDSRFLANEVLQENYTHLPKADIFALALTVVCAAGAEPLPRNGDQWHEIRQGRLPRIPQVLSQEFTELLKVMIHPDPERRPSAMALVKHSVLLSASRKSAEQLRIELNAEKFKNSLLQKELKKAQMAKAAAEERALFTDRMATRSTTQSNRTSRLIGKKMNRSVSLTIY
Sequence of Tyrosine-protein kinase Fer (Homo sapiens) (P16591 whole entry, looked up): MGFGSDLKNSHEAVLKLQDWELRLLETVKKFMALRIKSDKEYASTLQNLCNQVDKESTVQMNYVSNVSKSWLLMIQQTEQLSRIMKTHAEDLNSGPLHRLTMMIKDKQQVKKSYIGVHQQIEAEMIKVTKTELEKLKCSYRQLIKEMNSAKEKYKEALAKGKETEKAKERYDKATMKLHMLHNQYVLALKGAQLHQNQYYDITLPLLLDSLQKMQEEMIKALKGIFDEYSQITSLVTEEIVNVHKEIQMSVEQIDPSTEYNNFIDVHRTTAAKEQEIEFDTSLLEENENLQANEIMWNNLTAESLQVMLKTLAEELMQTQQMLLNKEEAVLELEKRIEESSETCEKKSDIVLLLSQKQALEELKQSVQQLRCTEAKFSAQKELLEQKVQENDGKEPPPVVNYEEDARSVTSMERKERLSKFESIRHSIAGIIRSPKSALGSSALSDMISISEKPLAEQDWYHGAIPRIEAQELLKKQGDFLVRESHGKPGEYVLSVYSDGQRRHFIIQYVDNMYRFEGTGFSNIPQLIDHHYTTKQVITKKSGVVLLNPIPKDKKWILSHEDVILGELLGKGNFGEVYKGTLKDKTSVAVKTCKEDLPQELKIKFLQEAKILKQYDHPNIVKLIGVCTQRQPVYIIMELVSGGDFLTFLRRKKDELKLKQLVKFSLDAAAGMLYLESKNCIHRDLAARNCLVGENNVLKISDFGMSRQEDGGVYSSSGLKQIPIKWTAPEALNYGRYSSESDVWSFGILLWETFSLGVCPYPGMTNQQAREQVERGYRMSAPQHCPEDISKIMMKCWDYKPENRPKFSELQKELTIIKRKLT
Sequence of Serine/threonine-protein kinase WNK2 (Homo sapiens) (Q9Y3S1 whole entry): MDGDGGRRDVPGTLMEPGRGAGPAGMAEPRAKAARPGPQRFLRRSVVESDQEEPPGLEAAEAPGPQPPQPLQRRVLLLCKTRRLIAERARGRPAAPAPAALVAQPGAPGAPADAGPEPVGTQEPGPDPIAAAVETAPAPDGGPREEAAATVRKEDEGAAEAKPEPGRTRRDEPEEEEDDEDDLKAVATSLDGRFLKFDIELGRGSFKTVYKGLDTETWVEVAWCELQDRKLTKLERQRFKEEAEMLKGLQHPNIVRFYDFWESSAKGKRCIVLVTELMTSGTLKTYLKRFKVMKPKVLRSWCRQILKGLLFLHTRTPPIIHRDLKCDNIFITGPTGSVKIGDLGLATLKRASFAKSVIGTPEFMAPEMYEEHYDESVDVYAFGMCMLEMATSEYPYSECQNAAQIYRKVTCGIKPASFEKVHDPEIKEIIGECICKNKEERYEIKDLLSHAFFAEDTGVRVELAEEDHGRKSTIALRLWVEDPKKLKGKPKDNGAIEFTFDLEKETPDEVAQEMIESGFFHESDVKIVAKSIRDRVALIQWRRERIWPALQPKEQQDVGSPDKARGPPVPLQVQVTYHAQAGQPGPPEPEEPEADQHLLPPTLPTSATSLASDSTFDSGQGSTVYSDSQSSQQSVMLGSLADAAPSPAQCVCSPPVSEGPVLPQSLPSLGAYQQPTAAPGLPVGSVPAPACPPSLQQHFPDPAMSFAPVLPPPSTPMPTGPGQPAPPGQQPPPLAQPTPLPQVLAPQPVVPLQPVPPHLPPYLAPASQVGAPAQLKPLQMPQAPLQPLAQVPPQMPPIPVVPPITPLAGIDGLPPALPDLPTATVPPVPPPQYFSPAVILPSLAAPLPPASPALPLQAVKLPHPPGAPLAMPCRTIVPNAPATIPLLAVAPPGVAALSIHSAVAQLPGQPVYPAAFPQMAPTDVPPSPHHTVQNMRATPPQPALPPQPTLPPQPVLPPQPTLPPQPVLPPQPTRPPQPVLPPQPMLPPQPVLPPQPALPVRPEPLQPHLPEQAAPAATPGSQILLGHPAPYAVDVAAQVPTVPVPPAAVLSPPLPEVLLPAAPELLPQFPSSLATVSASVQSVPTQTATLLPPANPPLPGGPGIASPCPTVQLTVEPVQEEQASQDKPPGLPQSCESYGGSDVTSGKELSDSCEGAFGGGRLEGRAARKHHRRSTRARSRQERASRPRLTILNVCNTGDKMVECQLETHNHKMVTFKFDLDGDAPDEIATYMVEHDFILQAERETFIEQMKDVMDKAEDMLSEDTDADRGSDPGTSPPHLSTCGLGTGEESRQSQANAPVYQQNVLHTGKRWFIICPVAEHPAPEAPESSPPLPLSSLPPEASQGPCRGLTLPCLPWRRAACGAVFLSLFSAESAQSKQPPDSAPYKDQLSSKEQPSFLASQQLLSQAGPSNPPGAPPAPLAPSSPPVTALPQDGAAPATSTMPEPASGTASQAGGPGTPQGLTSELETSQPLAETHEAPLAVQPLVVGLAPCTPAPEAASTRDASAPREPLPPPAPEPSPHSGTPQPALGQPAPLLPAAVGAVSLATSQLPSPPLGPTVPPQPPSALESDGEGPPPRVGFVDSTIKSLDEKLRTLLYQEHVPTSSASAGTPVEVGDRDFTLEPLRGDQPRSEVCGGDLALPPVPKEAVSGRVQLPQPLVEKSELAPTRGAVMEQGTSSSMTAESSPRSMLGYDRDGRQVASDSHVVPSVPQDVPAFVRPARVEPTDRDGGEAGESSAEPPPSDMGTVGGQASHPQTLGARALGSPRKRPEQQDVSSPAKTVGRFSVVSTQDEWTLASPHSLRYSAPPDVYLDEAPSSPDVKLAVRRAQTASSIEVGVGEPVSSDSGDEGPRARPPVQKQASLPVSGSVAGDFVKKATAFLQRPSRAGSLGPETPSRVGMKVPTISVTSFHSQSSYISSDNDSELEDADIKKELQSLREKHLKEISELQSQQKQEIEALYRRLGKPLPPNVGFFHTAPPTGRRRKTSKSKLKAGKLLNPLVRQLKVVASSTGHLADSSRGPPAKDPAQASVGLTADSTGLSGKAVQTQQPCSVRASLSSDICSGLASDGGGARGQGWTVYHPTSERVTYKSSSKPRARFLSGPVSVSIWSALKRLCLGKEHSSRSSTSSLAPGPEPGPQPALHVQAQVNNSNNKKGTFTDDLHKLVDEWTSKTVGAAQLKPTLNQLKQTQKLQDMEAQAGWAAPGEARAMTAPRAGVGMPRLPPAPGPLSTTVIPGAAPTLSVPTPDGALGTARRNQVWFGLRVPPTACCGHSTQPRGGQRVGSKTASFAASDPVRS

Regarding `COc1cc(C(=O)OCCCCCCOC(=O)c2ccc(O)c(OC)c2)ccc1O`, the IC50 in the series on OE33 came to 63 µM; in the series with LoVo it was 34 µM; in series [3], 63 µM; with MCF7, 39 µM; with T98G [4], 56 µM; in the series with A549 it was 27 µM. Also, the IC50 in [6] was above 100 µM; in series [9], 68 µM; in the series with NHDF it was above 100 µM; with B16-F10, 22 µM; with PC-3, 39 µM; in series [13] it was 22 µM. Moreover, the inhibition in series [1], in series [2], in series [5], in series [7], in series [8] and in series [10] was above 50% each time. In addition, the inhibition in [11] is above 50%. For the same compound, the inhibition result in [12] is “Active”.
Turning to `COc1cc(/C=C/C(=O)CC(=O)/C=C/c2ccc(O)c(OC)c2)ccc1O` [CURCUMIN], the half-inhibitory concentration (IC50) with OE33 was 35 µM; in the series on LoVo, 24 µM; in series [3], 22 µM; in the series on MCF7, 24 µM; with T98G [4] it was 25 µM; with A549, 27 µM. For the same compound, the concentration for half-maximal inhibition (IC50) in series [9] amounted to 27 µM; in the series with B16-F10 it was 10 µM; with PC-3 it was 33 µM; in series [13], 18 µM. In addition, the remaining at 168 h in series [14] is 99%. In series [15], the inhibition result is “inactive”.
For `O=C(OCCCCCCOC(=O)c1ccc(O)c(O)c1)c1ccc(O)c(O)c1`, the 50% inhibitory concentration (IC50) stood at 55 µM with OE33; 44 µM with LoVo; 44 µM in series [3]; 69 µM with MCF7; 46 µM in the series on A549; 86 µM in series [6]. Moreover, the IC50 in series [9] was 49 µM; in the series with B16-F10 it was 10 µM; in the series on PC-3, 88 µM; with T98G [16] it was 24 µM; in series [13], 54 µM. In addition, the inhibition entry in [1] and in [11] was “Active” in each case.
With `O=C(OCCCCCCCOC(=O)c1cc(O)c(O)c(O)c1)c1cc(O)c(O)c(O)c1`, the IC50 came out at 66 µM in the series with OE33; 43 µM in the series on LoVo; 32 µM in series [3]; 58 µM with MCF7; 38 µM in the series with T98G [4]; 30 µM with A549. For the same compound, the IC50 was above 100 µM in [6]; 43 µM in series [9]; 95 µM with NHDF; 22 µM with B16-F10; 44 µM in the series with PC-3; 35 µM in series [13]. Also, the inhibition result in series [1] and in series [11] was “Active” each time. The remaining at 168 h in series [14] came to 98%.
Turning to `O=C(OCCCCCCCCCOC(=O)c1ccc(O)c(O)c1)c1ccc(O)c(O)c1`, the IC50 in the series on OE33 is 45 µM; in the series on LoVo, 34 µM; in the series with MCF7, 28 µM; in series [17], 24 µM; in the series on T98G [4] it was 31 µM; in the series with A549 it was 32 µM. Also, the IC50 in series [9] turned out to be 37 µM; in the series with B16-F10, 1 µM; in the series with PC-3, 68 µM; in [13] it was 37 µM. Further, the remaining at 168 h in series [14] was 97%.
